The nature of assay [1]: Cytotoxicity against mouse B16F0 cells after 3 days by MTT assay. It is filed as functional, cell-based. As to conditions: B16F0, 72 h. A digest of the protocol: (§1)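 Murine tumour cells under continuous drug exposure for 3 days. Growth inhibition measured by MTT assay. IC50 is the concentration inhibiting growth by 50%.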
(In general: Tetrazolium dyes change colour on reduction, which living cells bring about.)

Assay [2] concerns L1210. Description: Cytotoxicity against mouse L1210 cells after 3 days by MTT assay. The note with it: L1210, 72 h. It is filed as functional, cell-based. A digest of the protocol: as §1

pIC50: −log10 of the molar value.

IC50 data for two compounds are collected here from ChEMBL document CHEMBL1250434, “A novel achiral seco-cyclopropylpyrido[e]indolone (CPyI) analog of CC-1065 and the duocarmycins: synthesis, DNA interactions, in vivo anticancer and anti-parasitic evaluation” (Bioorg Med Chem, 2010).

Broadly, the pIC50 is the IC50 on a negative log10 scale, so that one unit is a factor of ten. Low values mean a high IC50, high ones a low IC50. On to `COc1cc2cc(C(=O)N3CC(CCl)c4c3cc(O)c3ccccc43)[nH]c2c(OC)c1OC` (stereo not drawn), for which, in assay [1], the pIC50 is 7.11.

For `COc1cc2cc(C(=O)Nc3cc(O)c4ccccc4c3CCCl)[nH]c2c(OC)c1OC`, the pIC50 in assay [1] is 6.82; in assay [2] it was 6.74.
